According to ChEMBL document CHEMBL2331542, “Synthesis and in vitro antibacterial activity of quinolone/naphthyridone derivatives containing 3-alkoxyimino-4-(methyl)aminopiperidine scaffolds” (2013):
Values after ≈ are worked out from the molar mass of the structure shown.

Test system: Staphylococcus aureus
Assay: Antibacterial activity against methicillin-sensitive Staphylococcus aureus isolate 12-6
Format: functional
In short: (§1)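 MIC determined in vitro by a standard technique and defined as the lowest compound concentration giving complete inhibition of bacterial growth. The Gram-positive and Gram-negative panels were tested alongside gemifloxacin, levofloxacin and ciprofloxacin reference drugs.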

Row | Compound | MIC [µg/mL]
1 | CCn1cc(C(=O)O)c(=O)c2cc(F)c(N3CCC(NC)/C(=N/OC)C3)c(F)c21 (stereo unspecified) | 0.5 (≈ 1.22 µM)

Test system: Escherichia coli
Assay: Antibacterial activity against Escherichia coli isolate 12-1
Format: functional
In short: as §1

Row | Compound | MIC [µg/mL]
2 | CCn1cc(C(=O)O)c(=O)c2cc(F)c(N3CCC(NC)/C(=N/OC)C3)c(F)c21 (stereo unspecified) | 8 (≈ 19.6 µM)

Test system: Streptococcus pneumoniae
Assay: Antibacterial activity against Streptococcus pneumoniae isolate 12-5
Format: functional
In short: as §1

Row | Compound | MIC [µg/mL]
3 | CCn1cc(C(=O)O)c(=O)c2cc(F)c(N3CCC(NC)/C(=N/OC)C3)c(F)c21 (stereo unspecified) | 1 (≈ 2.45 µM)

Test system: Escherichia coli
Assay: Antibacterial activity against Escherichia coli isolate 12-4
Format: functional
In short: as §1

Row | Compound | MIC [µg/mL]
4 | CCn1cc(C(=O)O)c(=O)c2cc(F)c(N3CCC(NC)/C(=N/OC)C3)c(F)c21 (stereo unspecified) | > 128

Test system: Klebsiella pneumoniae
Assay: Antibacterial activity against extended-spectrum beta-lactamase-producing Klebsiella pneumoniae isolate 12-2
Format: functional
In short: as §1

Row | Compound | MIC [µg/mL]
5 | CCn1cc(C(=O)O)c(=O)c2cc(F)c(N3CCC(NC)/C(=N/OC)C3)c(F)c21 (stereo unspecified) | 32 (≈ 78.4 µM)

Test system: Staphylococcus epidermidis
Assay: Antibacterial activity against methicillin-sensitive Staphylococcus epidermidis isolate 12-2
Format: functional
In short: as §1

Row | Compound | MIC [µg/mL]
6 | CCn1cc(C(=O)O)c(=O)c2cc(F)c(N3CCC(NC)/C(=N/OC)C3)c(F)c21 (stereo unspecified) | 16 (≈ 39.2 µM)

Test system: Staphylococcus aureus
Assay: Antibacterial activity against methicillin-resistant Staphylococcus aureus isolate 12-3
Format: functional
In short: (§2)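 MIC determined in vitro by standard techniques, defined as the lowest compound concentration giving complete inhibition of bacterial growth. Gemifloxacin, levofloxacin and ciprofloxacin were tested alongside as reference drugs.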

Row | Compound | MIC [µg/mL]
7 | CCn1cc(C(=O)O)c(=O)c2cc(F)c(N3CCC(NC)/C(=N/OC)C3)c(F)c21 (stereo unspecified) | 1 (≈ 2.45 µM)

Test system: Staphylococcus aureus
Assay: Antibacterial activity against methicillin-sensitive Staphylococcus aureus isolate 12-7
Format: functional
In short: as §1

Row | Compound | MIC [µg/mL]
8 | CCn1cc(C(=O)O)c(=O)c2cc(F)c(N3CCC(NC)/C(=N/OC)C3)c(F)c21 (stereo unspecified) | 1 (≈ 2.45 µM)

Test system: Klebsiella pneumoniae
Assay: Antibacterial activity against extended-spectrum beta-lactamase-producing Klebsiella pneumoniae isolate 12-4
Format: functional
In short: as §1

Row | Compound | MIC [µg/mL]
9 | CCn1cc(C(=O)O)c(=O)c2cc(F)c(N3CCC(NC)/C(=N/OC)C3)c(F)c21 (stereo unspecified) | 1 (≈ 2.45 µM)

Test system: Streptococcus pneumoniae
Assay: Antibacterial activity against Streptococcus pneumoniae isolate 12-2
Format: functional
In short: as §1

Row | Compound | MIC [µg/mL]
10 | CCn1cc(C(=O)O)c(=O)c2cc(F)c(N3CCC(NC)/C(=N/OC)C3)c(F)c21 (stereo unspecified) | 1 (≈ 2.45 µM)

Test system: Staphylococcus aureus
Assay: Antibacterial activity against methicillin-resistant Staphylococcus aureus isolate 12-15
Format: functional
In short: as §2

Row | Compound | MIC [µg/mL]
11 | CCn1cc(C(=O)O)c(=O)c2cc(F)c(N3CCC(NC)/C(=N/OC)C3)c(F)c21 (stereo unspecified) | 1 (≈ 2.45 µM)

Test system: Staphylococcus epidermidis
Assay: Antibacterial activity against methicillin-sensitive Staphylococcus epidermidis isolate 12-3
Format: functional
In short: as §1

Row | Compound | MIC [µg/mL]
12 | CCn1cc(C(=O)O)c(=O)c2cc(F)c(N3CCC(NC)/C(=N/OC)C3)c(F)c21 (stereo unspecified) | 0.5 (≈ 1.22 µM)

Test system: Staphylococcus aureus
Assay: Antibacterial activity against methicillin-resistant Staphylococcus aureus isolate 12-13
Format: functional
In short: as §2

Row | Compound | MIC [µg/mL]
13 | CCn1cc(C(=O)O)c(=O)c2cc(F)c(N3CCC(NC)/C(=N/OC)C3)c(F)c21 (stereo unspecified) | 1 (≈ 2.45 µM)

Test system: Klebsiella pneumoniae
Assay: Antibacterial activity against extended-spectrum beta-lactamase-producing Klebsiella pneumoniae isolate 12-1
Format: functional
In short: as §1

Row | Compound | MIC [µg/mL]
14 | CCn1cc(C(=O)O)c(=O)c2cc(F)c(N3CCC(NC)/C(=N/OC)C3)c(F)c21 (stereo unspecified) | 16 (≈ 39.2 µM)

Test system: Staphylococcus epidermidis
Assay: Antibacterial activity against methicillin-sensitive Staphylococcus epidermidis isolate 12-1
Format: functional
In short: as §1

Row | Compound | MIC [µg/mL]
15 | CCn1cc(C(=O)O)c(=O)c2cc(F)c(N3CCC(NC)/C(=N/OC)C3)c(F)c21 (stereo unspecified) | 0.5 (≈ 1.22 µM)

Test system: Staphylococcus aureus
Assay: Antibacterial activity against methicillin-sensitive Staphylococcus aureus isolate 12-10
Format: functional
In short: as §1

Row | Compound | MIC [µg/mL]
16 | CCn1cc(C(=O)O)c(=O)c2cc(F)c(N3CCC(NC)/C(=N/OC)C3)c(F)c21 (stereo unspecified) | 0.5 (≈ 1.22 µM)

Test system: Escherichia coli
Assay: Antibacterial activity against extended-spectrum beta-lactamase-producing Escherichia coli isolate 12-1
Format: functional
In short: as §1

Row | Compound | MIC [µg/mL]
17 | CCn1cc(C(=O)O)c(=O)c2cc(F)c(N3CCC(NC)/C(=N/OC)C3)c(F)c21 (stereo unspecified) | > 128

Test system: Escherichia coli
Assay: Antibacterial activity against Escherichia coli ATCC 25922
Format: functional
In short: as §1

Row | Compound | MIC [µg/mL]
18 | CCn1cc(C(=O)O)c(=O)c2cc(F)c(N3CCC(NC)/C(=N/OC)C3)c(F)c21 (stereo unspecified) | 0.5 (≈ 1.22 µM)

Test system: Staphylococcus epidermidis
Assay: Antibacterial activity against methicillin-resistant Staphylococcus epidermidis isolate 12-33
Format: functional
In short: as §2

Row | Compound | MIC [µg/mL]
19 | CCn1cc(C(=O)O)c(=O)c2cc(F)c(N3CCC(NC)/C(=N/OC)C3)c(F)c21 (stereo unspecified) | 8 (≈ 19.6 µM)

Test system: Escherichia coli
Assay: Antibacterial activity against extended-spectrum beta-lactamase-producing Escherichia coli isolate 12-2
Format: functional
In short: as §1

Row | Compound | MIC [µg/mL]
20 | CCn1cc(C(=O)O)c(=O)c2cc(F)c(N3CCC(NC)/C(=N/OC)C3)c(F)c21 (stereo unspecified) | > 128

Test system: Escherichia coli
Assay: Antibacterial activity against extended-spectrum beta-lactamase-producing Escherichia coli isolate 12-4
Format: functional
In short: as §1

Row | Compound | MIC [µg/mL]
21 | CCn1cc(C(=O)O)c(=O)c2cc(F)c(N3CCC(NC)/C(=N/OC)C3)c(F)c21 (stereo unspecified) | 128 (≈ 313 µM)

Test system: Pseudomonas aeruginosa
Assay: Antibacterial activity against Pseudomonas aeruginosa isolate 12-2
Format: functional
In short: as §1

Row | Compound | MIC [µg/mL]
22 | CCn1cc(C(=O)O)c(=O)c2cc(F)c(N3CCC(NC)/C(=N/OC)C3)c(F)c21 (stereo unspecified) | 8 (≈ 19.6 µM)

Test system: Klebsiella pneumoniae
Assay: Antibacterial activity against Klebsiella pneumoniae isolate 12-1
Format: functional
In short: as §1

Row | Compound | MIC [µg/mL]
23 | CCn1cc(C(=O)O)c(=O)c2cc(F)c(N3CCC(NC)/C(=N/OC)C3)c(F)c21 (stereo unspecified) | 4 (≈ 9.79 µM)

Test system: Klebsiella pneumoniae
Assay: Antibacterial activity against Klebsiella pneumoniae isolate 12-2
Format: functional
In short: as §1

Row | Compound | MIC [µg/mL]
24 | CCn1cc(C(=O)O)c(=O)c2cc(F)c(N3CCC(NC)/C(=N/OC)C3)c(F)c21 (stereo unspecified) | 4 (≈ 9.79 µM)

Test system: Klebsiella pneumoniae
Assay: Antibacterial activity against Klebsiella pneumoniae isolate 12-4
Format: functional
In short: as §1

Row | Compound | MIC [µg/mL]
25 | CCn1cc(C(=O)O)c(=O)c2cc(F)c(N3CCC(NC)/C(=N/OC)C3)c(F)c21 (stereo unspecified) | 1 (≈ 2.45 µM)

Test system: Staphylococcus epidermidis
Assay: Antibacterial activity against methicillin-resistant Staphylococcus epidermidis isolate 12-35
Format: functional
In short: as §2

Row | Compound | MIC [µg/mL]
26 | CCn1cc(C(=O)O)c(=O)c2cc(F)c(N3CCC(NC)/C(=N/OC)C3)c(F)c21 (stereo unspecified) | 0.5 (≈ 1.22 µM)

Test system: Pseudomonas aeruginosa
Assay: Antibacterial activity against Pseudomonas aeruginosa isolate 12-1
Format: functional
In short: as §1

Row | Compound | MIC [µg/mL]
27 | CCn1cc(C(=O)O)c(=O)c2cc(F)c(N3CCC(NC)/C(=N/OC)C3)c(F)c21 (stereo unspecified) | 8 (≈ 19.6 µM)

Test system: Staphylococcus epidermidis
Assay: Antibacterial activity against methicillin-resistant Staphylococcus epidermidis isolate 12-5
Format: functional
In short: as §2

Row | Compound | MIC [µg/mL]
28 | CCn1cc(C(=O)O)c(=O)c2cc(F)c(N3CCC(NC)/C(=N/OC)C3)c(F)c21 (stereo unspecified) | 0.5 (≈ 1.22 µM)

Test system: Escherichia coli
Assay: Antibacterial activity against Escherichia coli isolate 12-5
Format: functional
In short: as §1

Row | Compound | MIC [µg/mL]
29 | CCn1cc(C(=O)O)c(=O)c2cc(F)c(N3CCC(NC)/C(=N/OC)C3)c(F)c21 (stereo unspecified) | > 128

Test system: Pseudomonas aeruginosa
Assay: Antibacterial activity against Pseudomonas aeruginosa ATCC 27853
Format: functional
In short: as §1

Row | Compound | MIC [µg/mL]
30 | CCn1cc(C(=O)O)c(=O)c2cc(F)c(N3CCC(NC)/C(=N/OC)C3)c(F)c21 (stereo unspecified) | 8 (≈ 19.6 µM)

Test system: Staphylococcus aureus
Assay: Antibacterial activity against Staphylococcus aureus […]
Format: functional
In short: as §1

Row | Compound | MIC [µg/mL]
31 | CCn1cc(C(=O)O)c(=O)c2cc(F)c(N3CCC(NC)/C(=N/OC)C3)c(F)c21 (stereo unspecified) | 0.125 (≈ 0.306 µM)
